“And” between values parts separate entries of the source, which are not always exact repeats. Identical values can stand only once.
How the values were obtained:
[1] = test system: HL7702; test: MTT cell growth inhibition assay, HL7702; format: cell-based; settings: Homo sapiens, L02, 72 h, read-out: IC50 HL7702
Procedure, shortened: (§1)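 MTT assay. Seeding per well was 3 × 10^3 for cancer cells, 4 × 10^3 for HUVEC and 8 × 10^3 for HL7702. Test compound was added after adherence and incubated 72 h. MTT (5 mg mL−1 stock) was added for a further 4 h at 37 °C, formazan was dissolved in DMSO, and absorbance was read at 570 nm. Inhibition was calculated relative to controls, and IC50 is the concentration giving 50% growth inhibition.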

[2] = test system: A549; test: MTT cell growth inhibition assay, A549; format: cell-based; settings: Homo sapiens, A549, 72 h, read-out: IC50 A549
Procedure, shortened: as §1

[3] = test system: BGC-823; test: MTT cell growth inhibition assay, BGC-823; format: cell-based; settings: Homo sapiens, BGC-823, 72 h, read-out: IC50 BGC-823
Procedure, shortened: as §1

[4] = test system: HeLa; test: MTT cell growth inhibition assay, HeLa; format: cell-based; settings: Homo sapiens, 72 h, read-out: IC50 HeLa
Procedure, shortened: as §1

[5] = test system: HUVEC; test: MTT cell growth inhibition assay, HUVEC; format: cell-based; settings: Homo sapiens, 72 h, read-out: IC50 HUVEC
Procedure, shortened: as §1

[6] = test system: HepG2; test: MTT cell growth inhibition assay, HepG2; format: cell-based; settings: Homo sapiens, HepG2, 72 h, read-out: IC50 HepG2
Procedure, shortened: as §1

[7] = test system: A431; test: MTT cell growth inhibition assay, A431; format: cell-based; settings: Homo sapiens, A-431, 72 h, read-out: IC50 A431
Procedure, shortened: as §1

[8] = test system: MDA-MB-231 xenograft; test: In vivo antitumor assay, MDA-MB-231 xenograft model; set-up: species or system nude mice; settings: 10 mg kg^−1 via caudal vein every three days, 15 days
Procedure, shortened: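 Female athymic nude mice (6–7 weeks) first received 5 × 10^6 logarithmic-phase MDA-MB-231 cells s.c. in physiological saline. After two weeks, tumour fragments were implanted into the right flank. At a mean tumour volume of 100 mm3, mice were randomised (6 per group) and dosed 10 mg kg−1 via the tail vein every three days for 15 days. Vehicle was 5% glucose with 1% DMSO and 2% lecithin; a reference Hsp90 inhibitor served as positive control. Calipers were used every three days, with V = length × width²/2. TGI came from final tumour weights, and T/C from mean RTV (Vt/V0). Student's two-tailed t test was used, P < 0.05.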

[9] = test system: SW480; test: MTT cell growth inhibition assay, SW480; format: cell-based; settings: Homo sapiens, SW480, 72 h, read-out: IC50 SW480
Procedure, shortened: as §1

[10] = test system: Hsp90 client proteins (Her2, AKT, CDK4) and Hsp70 in MDA-MB 231 cells; test: Western blot assay of Hsp90 inhibition in cellular system; format: cell-based, human; settings: 0.5 μM
Procedure, shortened: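 MDA-MB 231 cells were treated with or without test compound over different time courses. Cells were lysed in ice-cold Tris-HCl (pH 7.4) buffer with Triton, EDTA/EGTA, phosphatase and protease inhibitors, then boiled 10 min in SDS loading buffer. Proteins were separated by 8–12% SDS-PAGE and transferred to PVDF. Membranes were blocked in 5% BSA in PBS-Tween for 1 h, incubated with primary antibodies overnight at 4 °C, and detected with peroxidase-conjugated anti-rabbit or anti-mouse secondary antibodies and ECL.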

[11] = test system: MDA-MB-231; test: MTT cell growth inhibition assay, MDA-MB-231; format: cell-based; settings: Homo sapiens, MDA-MB-231, 72 h, read-out: IC50 MDA-MB-231
Procedure, shortened: as §1

[12] = In vivo hepatotoxicity assay; set-up: species or system Kunming mice; settings: mice
Procedure, shortened: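 Female Kunming mice (4–6 weeks) were randomised into three groups of three: vehicle control, or test compound or parent ansamycin at 10 mg kg−1. They were injected once daily for three consecutive days. Serum AST and ALT were then measured with spectrophotometric kits and reported in U L−1.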

[13] = 10 mg kg^−1, injected once a day for three days, blood serum

| IC50 [2] | IC50 [3] | IC50 [4] | IC50 [6] | IC50 [7] | IC50 [9] | IC50 [11] | SMILES | IC50 [1] | IC50 [5] | T/C ([8]; relative tumor volume) | TGI ([8]; tumor weight) | levels of Hsp70 [10] | ALT [12, 13] | AST [12, 13] | AST and ALT levels versus vehicle control group ([12]; 10 mg kg^−1, three days) |
| --- | --- | --- | --- | --- | --- | --- | --- | --- | --- | --- | --- | --- | --- | --- | --- |
| 87 ± 6 nM | 725 ± 99 nM | 112 ± 18 nM | 82 ± 16 nM | 72 ± 4 nM | 614 ± 85 nM | 324 ± 76 nM | C=CCNC1=C2C[C@@H](C)C[C@H](OC)[C@H](O)[C@@H](C)/C=C(\C)[C@H](OC(N)=O)[C@@H](OC)/C=C\C=C(/C)C(=O)NC(=CC1=O)C2=O [Compound 17-AAG, 17-allylamino-17-demethoxygeldanamycin] | 105 ± 7 nM | 271 ± 38 nM | 41.9% and 41.9 ± 11.3% | 55.1% and 55.1 ± 5.5% | markedly increased |  |  |  |
| 91 ± 7 nM | 40 ± 8 nM | 731 ± 53 nM | 45 ± 7 nM | 45 ± 6 nM | 298 ± 34 nM | 59 ± 13 nM | COC1=C2C[C@@H](C)C[C@H](OC)[C@H](O)[C@@H](C)/C=C(\C)[C@H](OC(N)=O)[C@@H](OC)/C=C\C=C(/C)C(=O)NC(=CC1=O)C2=O [GA, Geldanamycin] | 133 ± 20 nM | 18 ± 3 nM |  |  | markedly increased | 273.0 ± 25.3 U L^−1 | 317.2 ± 39.1 U L^−1 | significantly higher |

— PMC9076653 (RSC Advances, 2019)
